Compound activity as filed in PubChem.
UPR CHOP act = activators of apoptotic CHOP UPR arm, primary screen, cell-based, CHO-CHOP luciferase reporter, luminescence, uHTS. 330,000 compounds, 0.34% hits. activation, % at 10 µM. UPR activation; percent of tunicamycin response over DMSO baseline;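 active = at 10 µM dose, activation of 40% or more, normalized to positive control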;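 note: 100% = tunicamycin at 10 µg/mL and 0% = DMSO alone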
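System: CHO-CHOP luciferase reporter cell line | Buffer or medium: F12 medium containing 10% fetal bovine serum | Doses: One dose, 10 µM in 0.5% DMSO | Times: 6 h compound exposure at 37 °C after overnight seeding | Signal: Luciferase luminescence | Read-out: % activation vs tunicamycin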
UPR XBP1 act = activators of adaptive XBP1 UPR arm, primary screen, cell-based, CHO-XBP1 luciferase reporter, luminescence, uHTS; 330,000 compounds, 0.33% hits; IRE1-XBP1 UPR activation; percent of tunicamycin response, DMSO as zero; AID 463104, 2010; activation, % at 20 µM;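 active = versus positive control, 20 µM dose yields 30% or more activation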;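 note: 100% = tunicamycin at 10 µg/mL and 0% = DMSO only wells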
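Material: CHO-XBP1 cells stably carrying IRE1-XBP1-driven luciferase reporter / Amount: 1000 cells per well / Compound: 20 µM, 1% DMSO / Times: 6 h treatment, 37 °C / Detection: luciferase luminescence / Measure: % activation of reporter signal versus tunicamycin and DMSO controls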
TIM10 inh = growth inhibitors of isogenic TIM10 control yeast, primary screen, counter-screen for tim10-1 yeast inhibitor project, luminescence, uHTS. AID 463195, 2010. S. cerevisiae TIM10 strain growth, BacTiter-Glo luminescence, 24 h. 330,000 compounds, 1.4% hits. inhibition, % at 10 µM;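 active = inhibition of 40% or more at the single tested concentration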;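 note: wild-type TIM10 isogenic control strain grown at permissive 25 °C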
tim23-1 inh = growth inhibitors of tim23-1 mutant yeast, primary screen, luminescence, uHTS. AID 463212, 2010. 330,000 compounds, 1.3% hits. S. cerevisiae tim23-1 growth, BacTiter-Glo luminescence, 24 h. inhibition, % at 20 µM;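 active = growth inhibition of the mutant yeast at or above 50%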;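 note: temperature-sensitive mutant grown at 25 °C; plate controls were DMSO-treated mutant yeast for no effect and medium wells lacking yeast for full effect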
tim10-1 inh = growth inhibitors of tim10-1 mutant yeast, primary screen, luminescence, uHTS; inhibition, % at 20 µM; S. cerevisiae tim10-1 ts strain growth, BacTiter-Glo, 24 h; 330,000 compounds, 2.2% hits;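 active = inhibition of at least 40%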;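 note: mutant grown at 25 °C; 0% = DMSO wells with yeast and 100% = wells holding no yeast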
tim10-1 conf = growth inhibitors of tim10-1 mutant yeast, confirmation, single concentration, luminescence, S. cerevisiae | shares compounds with tim10-1 inh | S. cerevisiae tim10-1 ts strain growth, BacTiter-Glo, 24 h | inhibition, % at 20 µM | 7,400 compounds, 56% hits;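 active = inhibition of yeast growth at or above a set limit in either of two repeat tests at 20 µM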;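 note: tim10-1 mutant grown at permissive 25 °C to find synthetic lethal compounds; 0% = DMSO yeast wells and 100% = medium wells without yeast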
The depositor's hits bear a star; nt = no result shown. The list is not random: actives were taken first. Their share in the collection is about 3.9%.

SMILES	UPR CHOP act	UPR XBP1 act	TIM10 inh	tim23-1 inh	tim10-1 inh	tim10-1 conf
CCc1nc(Nc2ccccc2OC)c2oc3ccccc3c2n1	2	6	16	36	42*	17
OCCc1ccc(-c2ccc(Cl)cc2)o1	3	5	16	23	43*	25
CCc1ccc(C(=O)CN2C(=O)NC3(CCc4ccccc43)C2=O)cc1 (configuration not stated)	1	2	30	36	-14	nt
O=c1c2cc(Br)ccc2nc(-c2ccc([N+](=O)[O-])cc2)n1O	2	-3	-9	47	17	nt
CCOc1cc(/C=C2\N=C(C)OC2=O)cc(Br)c1OCC(=O)OC	2	-5	16	26	44*	10
CCC(=O)N1CCN(c2ccc(Cl)cc2NC(=O)c2cccc([N+](=O)[O-])c2)CC1	1	0	6	3	6	nt
CC(C)c1ccccc1NC(=O)Cn1c(-c2ccccc2Cl)nc2ccccc21	2	-2	10	13	9	nt
O=C(COC(=O)C1CCC1)Nc1ncc(Cl)cc1Cl	-1	-4	-8	-9	-7	nt
Cc1ccc(C(=O)N2CCCC(N3CCN(c4cccc(C(F)(F)F)c4)CC3)C2)s1 (configuration not stated)	0	-5	18	35	42*	21
Cc1cccc(OCCNc2cc(N3CCN(C)CC3)ccc2[N+](=O)[O-])c1	5	-1	20	24	29	nt
CCc1nc2cc(Cl)c(Cl)cc2[nH]1	-1	-2	32	27	41*	37*
CCOC(=O)c1cc2c(ccc3nc(C)c(C)c32)[nH]c1C	-1	20	24	18	50*	13
Cc1cc2ncn(S(=O)(=O)c3ccc(S(=O)(=O)N4CCOCC4)cc3)c2cc1C	-2	4	-21	0	15	nt
CCCCOC(=O)/C=C\C(=O)OCCCC	3	-2	-7	3	-7	nt
Cc1cc(=O)oc2cc(OCc3ccc(C(=O)N4CCN(c5ccccc5)CC4)cc3)ccc12	3	-1	7	18	43*	13
Cc1cc(C)c(-c2c(O)c3cccc4c3n(c2=O)CCC4)c(C)c1	-1	-1	15	47	47*	26
Cn1c(=O)[nH]c(=O)c2c1nc(N1CCCCCC1)n2CCCSc1nnnn1-c1ccccc1	1	3	15	17	41*	24
COc1ccc(C(C(=O)NC2CCCC2)N(CC2CCCO2)C(=O)Cc2cccs2)cc1OC (configuration not stated)	1	-1	19	4	16	nt
CCCc1ccc2oc(C(=O)N(Cc3nccn3C)C(C)C)c(C)c2c1	6	2	19	29	43*	-17
Cc1ccc(N2CCN(S(=O)(=O)c3c(C)nc4scc(C)n4c3=O)CC2)c(C)c1	-1	3	21	39	28	nt
COC(=O)c1ccccc1NC(=O)CSc1nnnn1C1CCCCC1	2	1	17	33	26	nt
COc1ccc(C2CC2/C(=N/O)c2ccccc2)cc1 (configuration not stated)	4	0	-11	15	17	nt
CCCCS(=O)(=O)/C=C\C1C2C=CC(C2)C1S(=O)(=O)CCCC (configuration not stated)	0	-1	11	7	4	nt
CCn1nc(C)cc1C(=O)Sc1ccc(Cl)cc1Cl	2	-2	13	22	23	nt
Cc1cccc(NC(=S)NC(=O)c2cccs2)n1	4	1	21	47	45*	31
SMILES	UPR CHOP act	UPR XBP1 act	TIM10 inh	tim23-1 inh	tim10-1 inh	tim10-1 conf
Cc1c(C)n(C)c2ccc(C(=O)N3CCN(c4ccccc4)CC3)cc12	0	-5	11	38	39	nt
CCN(CC)S(=O)(=O)c1cc(OC)ccc1N=Nc1ccc(O)c2ncccc12	1	1	23	39	44*	42*
CC(=O)Nc1nc(C)nc(-c2ccccc2OC(C)=O)n1	-1	0	9	13	-3	nt
Cc1cc(C)n(C(C)Sc2ccccc2)n1 (configuration not stated)	-1	1	-4	6	1	nt
O=[N+]([O-])c1ccc(C(=S)N2CCN(c3ccc(F)cc3)CC2)cc1	-1	25	21	35	43*	26
Cn1c(N)c(C(=O)COC(=O)/C=C/c2ccc(Cl)c(Cl)c2)c(=O)n(C)c1=O	0	-4	-10	0	1	nt
O=C(Oc1c(-c2ccccc2)c(=O)n2c3c(cccc13)CC2)c1ccco1	4	2	35	44	46*	1
CCOC(=O)c1c(CSc2ccc(C)cc2)oc2ccc(O)cc12	1	4	-10	16	40	4
O=C1OCCN1C(=O)[C@H]1[C@H](c2ccc(F)cc2)C(c2cccc(Cl)c2)=NN1c1ccccc1	1	1	11	46	32	nt
CN(C)S(=O)(=O)N1CCCC(C(=O)c2ccc(-c3ccccc3)c(F)c2)C1 (configuration not stated)	0	3	14	19	10	nt
CN(CCc1ccccn1)C1CC(=O)N(c2ccc(Cl)cc2)C1=O (configuration not stated)	2	-2	4	23	41*	34*
Cc1cc(/C=C(\C#N)C(=O)NCc2ccccc2)cc(C)c1O	-1	1	-13	7	-6	nt
Fc1ccc(-c2nn3c(C4COc5ccccc5O4)nnc3s2)cc1 (configuration not stated)	2	0	34	25	47*	43*
COC(CN(C(=O)CCl)C(C(=O)NC1CCCCC1)c1ccc(Cl)cc1)OC (configuration not stated)	0	0	34	38	43*	30
CC(C)[C@@]1(c2ccccc2)ON(c2ccccc2C(F)(F)F)C1=O	1	-3	1	6	-46	nt
Cc1nc(N2CCN(C(=O)COc3ccccc3)CC2)c2c(C)c(C)sc2n1	-2	-1	39	27	41*	27
Cc1cc(OC(F)F)ccc1NC(=S)NCCc1ccccc1	1	-1	28	33	48*	16
Cc1ccc(-n2c(C)cc(C(=O)Cn3nc(C(=O)O)c4ccccc4c3=O)c2C)cc1	1	3	16	26	42*	15
c1ccc(-c2csc3ncnc(-n4cnc5ccccc54)c23)cc1	-2	-1	23	36	42*	32*
Cn1c(=O)c2c(nc(SCC(=O)NCc3ccc4c(c3)OCO4)n2Cc2ccc(Cl)cc2)n(C)c1=O	-2	-1	23	13	41*	5
COc1cc(NS(=O)(=O)c2ccc(NC(=S)NC(=O)c3ccc(F)c(F)c3)cc2)nc(OC)n1	1	-2	-1	1	1	nt
S=C(N/N=C/c1ccccc1Cl)Nc1cccc(Cl)c1Cl	2	6	25	30	41*	16
